Results taken from ChEMBL document CHEMBL1121796, “Bioactivation of the antitumor drugs 9-hydroxyellipticine and derivatives by a peroxidase-hydrogen peroxide system” (1981).

Key:
[1] = molecular target: Myeloperoxidase (Homo sapiens) (UniProt P05164); assay: The effect on NADH oxidation in the presence of MPO-H2O2 at pH 7.4
L1210 [2] = assay: Compound was tested for its antitumor activity against murine leukemia L1210 cells in vitro, expressed as ID50; format: functional; details: Mus musculus, read-out: ID50 (the source's name)
Summary of the method: (§1)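 L1210 murine leukemia cells were grown in culture with drug for 48 h. ID50 is the drug concentration that cuts the rate of cell multiplication by 50% compared with untreated controls.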

[3] = molecular target: Myeloperoxidase (Homo sapiens) (UniProt P05164); assay: The effect on oxygen uptake in the presence of MPO-H2O2 at pH 6.8
[4] = molecular target: Myeloperoxidase (Homo sapiens) (UniProt P05164); assay: The effect on NADH oxidation in the presence of MPO-H2O2 at pH 8.3
[5] = molecular target: Myeloperoxidase (Homo sapiens) (UniProt P05164); assay: The effect on NADH oxidation in the presence of MPO-H2O2 without compound at pH 7.4
[6] = molecular target: Myeloperoxidase (Homo sapiens) (UniProt P05164); assay: The effect on oxygen uptake in the presence of MPO-H2O2 at pH 7.8
[7] = molecular target: Myeloperoxidase (Homo sapiens) (UniProt P05164); assay: The effect on oxygen uptake in the presence of MPO-H2O2 without the compound at pH 8.3
[8] = molecular target: Myeloperoxidase (Homo sapiens) (UniProt P05164); assay: The effect on oxygen uptake in the presence of MPO-H2O2 at pH 7.4
[9] = molecular target: Myeloperoxidase (Homo sapiens) (UniProt P05164); assay: The effect on oxygen uptake in the presence of MPO-H2O2 without the compound at pH 6.0
L1210 [10] = assay: Compound was tested for its cytotoxic activity against murine leukemia L1210 cells in mice after intraperitoneal treatment, expressed as LD0 (highest nonlethal dose).; format: functional, Mus musculus
Summary of the method: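 Highest nonlethal dose (LD0) found for each drug after a single intraperitoneal injection into DBA/2 or Swiss mice.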

[11] = molecular target: Myeloperoxidase (Homo sapiens) (UniProt P05164); assay: The effect on oxygen uptake in the presence of MPO-H2O2 at pH 8.3
[12] = molecular target: Myeloperoxidase (Homo sapiens) (UniProt P05164); assay: The effect on oxygen uptake in the presence of MPO-H2O2 without the compound at pH 7.8
[13] = molecular target: Myeloperoxidase (Homo sapiens) (UniProt P05164); assay: The effect on NADH oxidation in the presence of MPO-H2O2 without compound at pH 7.8
[14] = molecular target: Myeloperoxidase (Homo sapiens) (UniProt P05164); assay: The effect on NADH oxidation in the presence of MPO-H2O2 at pH 6.0
[15] = molecular target: Myeloperoxidase (Homo sapiens) (UniProt P05164); assay: The effect on NADH oxidation in the presence of MPO-H2O2 without the compound at pH 8.3
[16] = molecular target: Myeloperoxidase (Homo sapiens) (UniProt P05164); assay: The effect on oxygen uptake in the presence of MPO-H2O2 without the compound at pH 7.4
[17] = molecular target: Myeloperoxidase (Homo sapiens) (UniProt P05164); assay: The effect on NADH oxidation in the presence of MPO-H2O2 without the compound
[18] = molecular target: Myeloperoxidase (Homo sapiens) (UniProt P05164); assay: The effect on oxygen uptake in the presence of MPO-H2O2 at pH 6.0
[19] = molecular target: Myeloperoxidase (Homo sapiens) (UniProt P05164); assay: The effect on oxygen uptake in the presence of MPO-H2O2 without the compound at pH 6.8
[20] = molecular target: Myeloperoxidase (Homo sapiens) (UniProt P05164); assay: The effect on NADH oxidation in the presence of MPO-H2O2 at pH 6.8
Mus musculus [21] = assay: Increase in life span over controls (10e5 cells) in mice after intraperitoneal treatment of the compound.; format: functional; design: concentration or dose not given beside the values
Summary of the method: (§2)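 DBA/2 mice were inoculated with 10⁵ L1210 leukemia cells and given a single intraperitoneal injection of drug. Survival was compared with untreated controls as increase in life span, ILS = [(T − C)/C] × 100. An antitumor effect was counted significant at ILS ≥ 25%.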

[22] = molecular target: Myeloperoxidase (Homo sapiens) (UniProt P05164); assay: The effect on NADH oxidation in the presence of MPO-H2O2.
[23] = molecular target: Myeloperoxidase (Homo sapiens) (UniProt P05164); assay: The effect on NADH oxidation in the presence of MPO-H2O2 without the compound at pH 6.0
[24] = molecular target: Myeloperoxidase (Homo sapiens) (UniProt P05164); assay: The effect on NADH oxidation in the presence of MPO-H2O2 at pH 7.8
[25] = molecular target: Myeloperoxidase (Homo sapiens) (UniProt P05164); assay: The effect on NADH oxidation in the presence of MPO-H2O2.; remark: listed apart in the source
L1210 [26] = assay: The compound is tested for its cytotoxic activity against murine leukemia L1210 cells in mice after intraperitoneal treatment, expressed as LD0 (highest nonlethal dose).; format: functional, Mus musculus
L1210 [27] = assay: The compound is tested for its antitumor activity against murine leukemia L1210 cells in vitro, expressed as ID50; format: functional; details: Mus musculus, read-out: ID50 (the source's name)
Summary of the method: as §1

[28] = molecular target: Myeloperoxidase (Homo sapiens) (UniProt P05164); assay: The effect on oxygen consumed in the presence of MPO-H2O2.
Mus musculus [29] = assay: Increase in life span over control (10e5 cells) in mice after intraperitoneal treatment of the compound.; format: functional
Summary of the method: as §2

[30] = molecular target: Myeloperoxidase (Homo sapiens) (UniProt P05164); assay: he effect on oxygen consumed in the presence of MPO-H2O2.

## Cc1c2ccncc2c(C)c2c1[nH]c1ccc(O)cc12
[1]
  NADH oxidation: 10.2 nM/min
L1210 [2]
  IC50: 15 nM
[3]
  Oxygen uptake: 0 nM/min
[4]
  NADH oxidation: 6.5 nM/min
[5]
  NADH oxidation: 0 nM/min
[6]
  Oxygen uptake: 0 nM/min
[7]
  Oxygen uptake: 0 nM/min
[8]
  Oxygen uptake: 0 nM/min
[9]
  Oxygen uptake: 0.52 nM/min
L1210 [10]
  LD0: 50 mg/kg
[11]
  Oxygen uptake: 0 nM/min
[12]
  Oxygen uptake: 0 nM/min
[13]
  NADH oxidation: 0 nM/min
[14]
  NADH oxidation: 5.5 nM/min
[15]
  NADH oxidation: 0 nM/min
[16]
  Oxygen uptake: 0 nM/min
[17]
  NADH oxidation: 0.5 nM/min
[18]
  Oxygen uptake: 0 nM/min
[19]
  Oxygen uptake: 0.28 nM/min
[20]
  NADH oxidation: 7.8 nM/min
Mus musculus [21]
  ILS: 53%
[22]
  NADH oxidized: 10.5 nM/min
[23]
  NADH oxidized: 1.2 nM/min
[24]
  NADH oxidation: 7.2 nM/min
[25]
  Oxygen consumed: 0 nM/min

## COc1ccc2[nH]c3c(C)c4ccncc4c(C)c3c2c1
L1210 [26]
  LD0: 70 mg/kg
L1210 [27]
  IC50: 600 nM
[28]
  Oxygen consumed: 0 nM/min
Mus musculus [21]
  ILS: 70%
[22]
  NADH oxidized: 0.22 nM/min

## Cc1c2c[n+](C)ccc2c(C)c2c1c1cc(O)ccc1n2C
L1210 [2]
  IC50: 41 nM
L1210 [10]
  LD0: 15 mg/kg
[28]
  Oxygen consumed: 7.7 nM/min
[22]
  NADH oxidized: 16.15 nM/min
Mus musculus [29]
  ILS: 78%

## Cc1c2ccncc2c(C)c2c1[nH]c1ccccc12 [ELLIPTECINE]
L1210 [2]
  IC50: 990 nM
L1210 [10]
  LD0: 50 mg/kg
[28]
  Oxygen consumed: 0 nM/min
Mus musculus [21]
  ILS: 68%
[22]
  NADH oxidized: 0 nM/min

## Cc1c2cc[n+](C)cc2c(C)c2c1[nH]c1ccc(O)cc12 [ELLIPTINIUM]
L1210 [2]
  IC50: 50 nM
L1210 [10]
  LD0: 5 mg/kg
[28]
  Oxygen consumed: 0 nM/min
Mus musculus [21]
  ILS: 62%
[22]
  NADH oxidized: 12.2 nM/min

## Cc1c2cc[n+](C)cc2c(C)c2c1[nH]c1ccccc12
L1210 [2]
  IC50: 1680 nM
[30]
  Oxygen consumed: 0 nM/min
L1210 [10]
  LD0: 12.5 mg/kg
Mus musculus [21]
  ILS: 18%
[22]
  NADH oxidized: 0 nM/min
